Test results from ChEMBL document CHEMBL1255303, “In vitro and in vivo antifungal activities of T-2307, a novel arylamidine” (2008).
In brackets after ≈: the same amount, converted by molar mass.

Experiments:
Format in all cases: functional
Candida tropicalis = test: Antifungal activity against Candida tropicalis clinical isolates after 48 hrs by broth microdilution method
In short: (§1)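 Clinical isolates from Japanese hospitals or culture collections were tested by broth microdilution in RPMI 1640-MOPS. Inoculum was 0.57 × 10^3–2.5 × 10^3 CFU/ml for yeasts and 0.4 × 10^4–3.3 × 10^4 CFU/ml for filamentous fungi. Incubation was at 35°C for about 48 h, or 72 h where footnoted. Results were summarised as MIC range, MIC50 and MIC90.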

Candida albicans [1] = test: Antifungal activity against Candida albicans ATCC MYA-1003 after 47 hrs by broth microdilution method; details: ATCC MYA-1003, 47 h
In short: (§2)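 Fluconazole-resistant or susceptible-dose-dependent ATCC C. albicans strains were tested by CLSI M27-A2 broth microdilution in RPMI 1640–0.165 M MOPS, pH 7.0, with a final inoculum of 1.1–1.5 × 10^3 CFU/ml at 35°C for about 47 h. MIC was the lowest concentration with a prominent (~50%) turbidity decrease relative to growth control; amphotericin B was read at complete inhibition.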

Cryptococcus neoformans [2] = test: Antifungal activity against Cryptococcus neoformans TIMM 0354 after 72 hrs by broth microdilution method; details: TIMM 0354, 72 h
In short: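 CLSI M27-A2 (yeasts) or M38-A (A. fumigatus) broth microdilution in RPMI 1640 buffered to pH 7.0 with 0.165 M MOPS. Final inocula were 0.65–2.5 × 10^3 CFU/ml for yeasts and 0.87–3.8 × 10^4 CFU/ml for filamentous fungi. Incubation was at 35°C for about 48 h (72 h for C. neoformans). MIC was the lowest concentration giving a prominent (~50%) turbidity drop versus growth control; amphotericin B required complete inhibition.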

Candida albicans [3] = test: Antifungal activity against Candida albicans ATCC MYA-573 after 47 hrs by broth microdilution method; details: ATCC MYA-573, 47 h; in short: as §2
Fusarium solani = test: Antifungal activity against Fusarium solani IFO 31093 after 48 hrs by broth microdilution method; details: IFO 31093, 48 h
In short: (§3)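 CLSI M27-A2 (yeasts) / M38-A (moulds) broth microdilution in RPMI 1640 buffered to pH 7.0 with 0.165 M MOPS. Malassezia furfur got the same medium supplemented with glucose, bile salts, glycerol, glycerol monostearate and Tween 20. Final inoculum 0.65 × 10^3–2.5 × 10^3 CFU/ml for yeasts and 0.87 × 10^4–3.8 × 10^4 CFU/ml for filamentous fungi. Incubation at 35°C except M. racemosus and F. solani, which were held at 30°C.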

Rhizopus arrhizus = test: Antifungal activity against Rhizopus oryzae NBRC 31005 after 24 hrs by broth microdilution method; details: NBRC 31005, 24 h; in short: as §3
Candida albicans [4] = test: Antifungal activity against Candida albicans ATCC 64550 after 47 hrs by broth microdilution method; details: ATCC 64550, 47 h
In short: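 Fluconazole-resistant or susceptible-dose-dependent C. albicans ATCC strains were tested by broth microdilution in RPMI 1640-MOPS. Inoculum was 1.1 × 10^3–1.5 × 10^3 CFU/ml, with incubation at 35°C for about 47 h. Yeast MIC was read as about 50% turbidity decrease relative to growth control, except amphotericin B, read at complete inhibition.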

Candida albicans [5] = test: Antifungal activity against Candida albicans TIMM 1623 after 48 hrs by broth microdilution method; details: TIMM 1623, 48 h; in short: as §3
Scedosporium boydii = test: Antifungal activity against Pseudallescheria boydii NBRC 32229 after 72 hrs by broth microdilution method; details: NBRC 32229, 72 h; in short: as §3
Lichtheimia corymbifera = test: Antifungal activity against Absidia corymbifera NBRC 4009 after 24 hrs by broth microdilution method; details: NBRC 4009, 24 h; in short: as §3
Candida albicans [6] = test: Antifungal activity against Candida albicans ATCC 96901 after 47 hrs by broth microdilution method; details: ATCC 96901, 47 h; in short: as §2
Aspergillus nidulans = test: Antifungal activity against Aspergillus nidulans NBRC 33017 after 48 hrs by broth microdilution method; details: NBRC 33017, 48 h; in short: as §3
Mucor racemosus = test: Antifungal activity against Mucor racemosus NBRC5403 after 24 hrs by broth microdilution method; details: NBRC5403, 24 h
Candida dubliniensis = test: Antifungal activity against Candida dubliniensis ATCC MYA-577 after 48 hrs by broth microdilution method; details: ATCC MYA-577, 48 h; in short: as §3
Aspergillus fumigatus [7] = test: Antifungal activity against Aspergillus fumigatus TIMM 0063 after 48 hrs by broth microdilution method; details: TIMM 0063, 48 h; in short: as §3
Trichosporon asahii = test: Antifungal activity against Trichosporon asahii JCM 2466 after 48 hrs by broth microdilution method; details: JCM 2466, 48 h; in short: as §3
Pichia kudriavzevii = test: Antifungal activity against Candida krusei IFO 0584 after 48 hrs by broth microdilution method; details: IFO 0584, 48 h; in short: as §3
Candida albicans [8] = test: Antifungal activity against Candida albicans ATCC 90028 after 48 hrs by broth microdilution method; details: ATCC 90028, 48 h; in short: as §3
[9] = tested on: Meyerozyma guilliermondii; test: Antifungal activity against Candida guilliermondii clinical isolates after 48 hrs by broth microdilution method; in short: as §1
Cryptococcus neoformans [10] = test: Antifungal activity against Cryptococcus neoformans clinical isolates after 72 hrs by broth microdilution method; in short: as §1
Aspergillus fumigatus [11] = test: Antifungal activity against Aspergillus fumigatus IFM 49895 after 48 hrs by broth microdilution method; details: IFM 49895, 48 h; in short: as §3
Trichophyton rubrum = test: Antifungal activity against Trichophyton rubrum NBRC 5467 after 72 hrs by broth microdilution method; details: NBRC 5467, 72 h; in short: as §3
Aspergillus terreus = test: Antifungal activity against Aspergillus terreus NBRC 33026 after 48 hrs by broth microdilution method; details: NBRC 33026, 48 h; in short: as §3

Compound `OC(Cn1cncn1)(Cn1cncn1)c1ccc(F)cc1F` [FLUCONAZOLE] has an MIC50 (Candida tropicalis) of 0.5 µg/mL (≈ 1.63 µM), an MIC90 (Candida tropicalis) of 1 µg/mL (≈ 3.27 µM) and an MIC (Candida albicans [1]) of 64 µg/mL (≈ 209 µM). It also gave an MFC (Cryptococcus neoformans [2]) greater than 64 µg/mL, an MIC (Cryptococcus neoformans [2]) of 2 µg/mL (≈ 6.53 µM) and an MIC (Candida albicans [3]) greater than 64 µg/mL. It also gave an MFC (Fusarium solani) greater than 64 µg/mL, an MIC (Fusarium solani) greater than 64 µg/mL and an MFC (Rhizopus arrhizus) greater than 64 µg/mL. It also gave an MIC (Rhizopus arrhizus) greater than 64 µg/mL, an MIC (Candida albicans [4]) of 16 µg/mL (≈ 52.2 µM) and an MFC (Candida albicans [5]) greater than 64 µg/mL. For the same compound, the MIC (Candida albicans [5]) was 0.125 µg/mL (≈ 0.408 µM), the MFC (Scedosporium boydii) was greater than 64 µg/mL and the MIC (Scedosporium boydii) was 16 µg/mL (≈ 52.2 µM). For the same compound, the MFC (Lichtheimia corymbifera) was greater than 64 µg/mL, the MIC (Lichtheimia corymbifera) was greater than 64 µg/mL and the MIC (Candida albicans [6]) was greater than 64 µg/mL. For the same compound, the MFC (Aspergillus nidulans) was greater than 64 µg/mL, the MIC (Aspergillus nidulans) was 64 µg/mL (≈ 209 µM) and the MFC (Mucor racemosus) was greater than 64 µg/mL. It also gave an MIC (Mucor racemosus) greater than 64 µg/mL, an MFC (Candida dubliniensis) greater than 64 µg/mL and an MIC (Candida dubliniensis) of 0.125 µg/mL (≈ 0.408 µM). For the same compound, the MFC (Aspergillus fumigatus [7]) was greater than 64 µg/mL, the MIC (Aspergillus fumigatus [7]) was greater than 64 µg/mL and the MFC (Trichosporon asahii) was greater than 64 µg/mL. For the same compound, the MIC (Trichosporon asahii) was 1 µg/mL (≈ 3.27 µM), the MFC (Pichia kudriavzevii) was 64 µg/mL (≈ 209 µM) and the MIC (Pichia kudriavzevii) was 32 µg/mL (≈ 104 µM). The MFC (Candida albicans [8]) was greater than 64 µg/mL, the MIC (Candida albicans [8]) was 0.125 µg/mL (≈ 0.408 µM) and the MIC50 [9] was 4 µg/mL (≈ 13.1 µM). For the same compound, the MIC90 [9] was 8 µg/mL (≈ 26.1 µM), the MIC50 (Cryptococcus neoformans [10]) was 2 µg/mL (≈ 6.53 µM) and the MIC90 (Cryptococcus neoformans [10]) was 4 µg/mL (≈ 13.1 µM). The MFC (Aspergillus fumigatus [11]) was greater than 64 µg/mL, the MIC (Aspergillus fumigatus [11]) was greater than 64 µg/mL and the MFC (Trichophyton rubrum) was greater than 64 µg/mL. The MIC (Trichophyton rubrum) was 0.25 µg/mL (≈ 0.816 µM), the MFC (Aspergillus terreus) was greater than 64 µg/mL and the MIC (Aspergillus terreus) was greater than 64 µg/mL.
Compound `C[C@@H](c1ncncc1F)[C@](O)(Cn1cncn1)c1ccc(F)cc1F` [VORICONAZOLE] has an MIC50 (Candida tropicalis) of 0.0625 µg/mL (≈ 0.179 µM), an MIC90 (Candida tropicalis) of 0.0625 µg/mL (≈ 0.179 µM) and an MIC (Candida albicans [1]) of 0.5 µg/mL (≈ 1.43 µM). The MFC (Cryptococcus neoformans [2]) was greater than 64 µg/mL, the MIC (Cryptococcus neoformans [2]) was 0.0313 µg/mL (≈ 0.0896 µM) and the MIC (Candida albicans [3]) was 0.25 µg/mL (≈ 0.716 µM). For the same compound, the MFC (Fusarium solani) was 8 µg/mL (≈ 22.9 µM), the MIC (Fusarium solani) was 8 µg/mL (≈ 22.9 µM) and the MFC (Rhizopus arrhizus) was 32 µg/mL (≈ 91.6 µM). The MIC (Rhizopus arrhizus) was 8 µg/mL (≈ 22.9 µM), the MIC (Candida albicans [4]) was 0.25 µg/mL (≈ 0.716 µM) and the MFC (Candida albicans [5]) was greater than 64 µg/mL. For the same compound, the MIC (Candida albicans [5]) was 0.0039 µg/mL (≈ 0.0112 µM), the MFC (Scedosporium boydii) was greater than 64 µg/mL and the MIC (Scedosporium boydii) was 1 µg/mL (≈ 2.86 µM). For the same compound, the MFC (Lichtheimia corymbifera) was greater than 64 µg/mL, the MIC (Lichtheimia corymbifera) was 32 µg/mL (≈ 91.6 µM) and the MIC (Candida albicans [6]) was 0.5 µg/mL (≈ 1.43 µM). The MFC (Aspergillus nidulans) was 0.25 µg/mL (≈ 0.716 µM), the MIC (Aspergillus nidulans) was 0.125 µg/mL (≈ 0.358 µM) and the MFC (Mucor racemosus) was greater than 64 µg/mL. The MIC (Mucor racemosus) was greater than 64 µg/mL, the MFC (Candida dubliniensis) was greater than 64 µg/mL and the MIC (Candida dubliniensis) was 0.0078 µg/mL (≈ 0.0223 µM). The MFC (Aspergillus fumigatus [7]) was 1 µg/mL (≈ 2.86 µM), the MIC (Aspergillus fumigatus [7]) was 1 µg/mL (≈ 2.86 µM) and the MFC (Trichosporon asahii) was greater than 64 µg/mL. The MIC (Trichosporon asahii) was 0.0625 µg/mL (≈ 0.179 µM), the MFC (Pichia kudriavzevii) was 2 µg/mL (≈ 5.73 µM) and the MIC (Pichia kudriavzevii) was 0.125 µg/mL (≈ 0.358 µM). For the same compound, the MFC (Candida albicans [8]) was greater than 64 µg/mL, the MIC (Candida albicans [8]) was 0.0039 µg/mL (≈ 0.0112 µM) and the MIC50 [9] was 0.0625 µg/mL (≈ 0.179 µM). It also gave an MIC90 [9] of 0.125 µg/mL (≈ 0.358 µM), an MIC50 (Cryptococcus neoformans [10]) of 0.0313 µg/mL (≈ 0.0896 µM) and an MIC90 (Cryptococcus neoformans [10]) of 0.0625 µg/mL (≈ 0.179 µM). For the same compound, the MFC (Aspergillus fumigatus [11]) was 8 µg/mL (≈ 22.9 µM), the MIC (Aspergillus fumigatus [11]) was 2 µg/mL (≈ 5.73 µM) and the MFC (Trichophyton rubrum) was greater than 64 µg/mL. For the same compound, the MIC (Trichophyton rubrum) was 0.0313 µg/mL (≈ 0.0896 µM), the MFC (Aspergillus terreus) was 32 µg/mL (≈ 91.6 µM) and the MIC (Aspergillus terreus) was 0.5 µg/mL (≈ 1.43 µM).
